In brackets after ≈: the same amount, converted by molar mass. Activity calls are given as the source filed them. No cut-off for these calls is given here.
Assays:
[1] = Antitumor activity against human LXFA 629L cells; assay type: functional, cell-based
[2] = Antitumor activity against human LXFL 529L cells; assay type: functional, cell-based
[3] = Antitumor activity against human MAXF 401NL cells; assay type: functional, cell-based
[4] = Antitumor activity against human MEXF 462NL cells; assay type: functional, cell-based
[5] = Antitumor activity against human RXF 944L cells; assay type: functional, cell-based
[6] = Antitumor activity against human UXF 1138L cells; assay type: functional, cell-based
Bacillus subtilis [7] = assay: Antimicrobial activity against Bacillus subtilis at 40 ug/plate; assay type: functional, organism-based
In short: (§1)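 Agar plate diffusion test. The stated amount of compound is applied per test plate seeded with the named bacterium, alga or fungus. The read-out is the diameter of the growth-inhibition zone, in mm.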

[8] = system: Streptomyces viridochromogenes; assay: Antimicrobial activity against Streptomyces viridochromogenes Tu 57 at 40 ug/plate; assay type: functional, organism-based; in short: as §1
Staphylococcus aureus [9] = assay: Antimicrobial activity against Staphylococcus aureus at 40 ug/plate; assay type: functional, organism-based; in short: as §1
Escherichia coli [10] = assay: Antimicrobial activity against Escherichia coli at 40 ug/plate; assay type: functional, organism-based; in short: as §1
Chlorella vulgaris [11] = assay: Antimicrobial activity against Chlorella vulgaris at 40 ug/plate; assay type: functional, organism-based; in short: as §1
Chlorella sorokiniana [12] = assay: Antimicrobial activity against Chlorella sorokiniana at 40 ug/plate; assay type: functional, organism-based; in short: as §1
Desmodesmus subspicatus [13] = assay: Antimicrobial activity against Scenedesmus subspicatus at 40 ug/plate; assay type: functional, organism-based; in short: as §1
Rhizomucor miehei [14] = assay: Antimicrobial activity against Mucor miehei at 40 ug/plate; assay type: functional, organism-based; in short: as §1
Candida albicans [15] = assay: Antimicrobial activity against Candida albicans at 40 ug/plate; assay type: functional, organism-based; in short: as §1
[16] = system: Encephalomyocarditis virus; assay: Antiviral activity against EMC virus infected in human A549 cells assessed as protection against virus-induced cytopathic effect at 100 ug/ml; assay type: functional, organism-based
Bacillus subtilis [17] = assay: Antimicrobial activity against Bacillus subtilis at 10 ug/plate; assay type: functional; in short: as §1
[18] = system: Streptomyces viridochromogenes; assay: Antimicrobial activity against Streptomyces viridochromogenes Tu 57 at 10 ug/plate; assay type: functional; in short: as §1
Staphylococcus aureus [19] = assay: Antimicrobial activity against Staphylococcus aureus at 10 ug/plate; assay type: functional; in short: as §1
Escherichia coli [20] = assay: Antimicrobial activity against Escherichia coli at 10 ug/plate; assay type: functional; in short: as §1
Chlorella vulgaris [21] = assay: Antimicrobial activity against Chlorella vulgaris at 10 ug/plate; assay type: functional; in short: as §1
Chlorella sorokiniana [22] = assay: Antimicrobial activity against Chlorella sorokiniana at 10 ug/plate; assay type: functional; in short: as §1
Desmodesmus subspicatus [23] = assay: Antimicrobial activity against Scenedesmus subspicatus at 10 ug/plate; assay type: functional; in short: as §1
Rhizomucor miehei [24] = assay: Antimicrobial activity against Mucor miehei at 10 ug/plate; assay type: functional; in short: as §1
Candida albicans [25] = assay: Antimicrobial activity against Candida albicans at 10 ug/plate; assay type: functional; in short: as §1

SMILES	IC50 [1] [µg/mL]	IC50 [2] [µg/mL]	IC50 [3] [µg/mL]	IC50 [4] [µg/mL]	IC50 [5] [µg/mL]	IC50 [6] [µg/mL]	Activity (Bacillus subtilis [7])	Activity [8]	Activity (Staphylococcus aureus [9])	Activity (Escherichia coli [10])	Activity (Chlorella vulgaris [11])	Activity (Chlorella sorokiniana [12])	Activity (Desmodesmus subspicatus [13])	Activity (Rhizomucor miehei [14])	Activity (Candida albicans [15])	Activity [16]	also measured
CCCC[C@@H](C)/C=C(C)/C=C(\C)C(=O)NC1=CC(=O)C(/C=C/C=C/C=C/C(=O)NC2=C(O)CCC2=O)=C(Cl)C1=O [CHINIKOMYCIN B]	> 6	> 6	3.04 (≈ 5.36 µM)	> 6	> 6	> 6	inactive	inactive	inactive	inactive	inactive	inactive	inactive	inactive	inactive	inactive	–
CCCC[C@@H](C)/C=C(C)/C=C(\C)C(=O)Nc1cc(O)c(/C=C/C=C/C=C/C(=O)NC2=C(O)CCC2=O)c(Cl)c1O [CHINIKOMYCIN A]	> 6	> 6	2.41 (≈ 4.23 µM)	4.15 (≈ 7.29 µM)	4.02 (≈ 7.06 µM)	> 6	inactive	inactive	inactive	inactive	inactive	inactive	inactive	inactive	inactive	inactive	–
CCCC[C@@H](C)/C=C(C)/C=C(\C)C(=O)NC1=C[C@@](O)(/C=C/C=C/C=C/C(=O)NC2=C(O)CCC2=O)[C@@H]2O[C@@H]2C1=O [MANUMYCIN A]	–	–	–	–	–	–	–	–	–	–	–	–	–	–	–	–	inhibition zone (IZ) (Bacillus subtilis [17]): 16 mm; inhibition zone (IZ) [18]: 16 mm; inhibition zone (IZ) (Staphylococcus aureus [19]): 16 mm; inhibition zone (IZ) (Escherichia coli [20]): 16 mm; inhibition zone (IZ) (Chlorella vulgaris [21]): 16 mm; inhibition zone (IZ) (Chlorella sorokiniana [22]): 16 mm; inhibition zone (IZ) (Desmodesmus subspicatus [23]): 16 mm; inhibition zone (IZ) (Rhizomucor miehei [24]): 16 mm; inhibition zone (IZ) (Candida albicans [25]): 16 mm

Source: ChEMBL document CHEMBL1158698, “Chinikomycins A and B: isolation, structure elucidation, and biological activity of novel antibiotics from a marine Streptomyces sp. isolate M045” (J Nat Prod, 2005)
